Data from ChEMBL document CHEMBL1154342, “Scaffold-based design and synthesis of potent N-type calcium channel blockers” (Bioorg Med Chem Lett, 2009).
Blank lines part the entries; values can stand above or below the compound they belong to. Active and inactive are the calls of the source. The rule behind the calls is not given here.

Tests used:
[1] = molecular target: Voltage-dependent L-type calcium channel subunit beta-1/alpha-1B/alpha-2/delta-1 (Rattus norvegicus, UniProt Q02294); assay: Blocking of rat N-type calcium channel alpha-1B/alpha-2-delta-1/beta-1b activity expressed in HEK293 cells assessed as whole cell current by whole cell patch clamp assay; format: cell-based
Chain of Voltage-dependent L-type calcium channel subunit beta-1/alpha-1B/alpha-2/delta-1 (Q02294 whole entry): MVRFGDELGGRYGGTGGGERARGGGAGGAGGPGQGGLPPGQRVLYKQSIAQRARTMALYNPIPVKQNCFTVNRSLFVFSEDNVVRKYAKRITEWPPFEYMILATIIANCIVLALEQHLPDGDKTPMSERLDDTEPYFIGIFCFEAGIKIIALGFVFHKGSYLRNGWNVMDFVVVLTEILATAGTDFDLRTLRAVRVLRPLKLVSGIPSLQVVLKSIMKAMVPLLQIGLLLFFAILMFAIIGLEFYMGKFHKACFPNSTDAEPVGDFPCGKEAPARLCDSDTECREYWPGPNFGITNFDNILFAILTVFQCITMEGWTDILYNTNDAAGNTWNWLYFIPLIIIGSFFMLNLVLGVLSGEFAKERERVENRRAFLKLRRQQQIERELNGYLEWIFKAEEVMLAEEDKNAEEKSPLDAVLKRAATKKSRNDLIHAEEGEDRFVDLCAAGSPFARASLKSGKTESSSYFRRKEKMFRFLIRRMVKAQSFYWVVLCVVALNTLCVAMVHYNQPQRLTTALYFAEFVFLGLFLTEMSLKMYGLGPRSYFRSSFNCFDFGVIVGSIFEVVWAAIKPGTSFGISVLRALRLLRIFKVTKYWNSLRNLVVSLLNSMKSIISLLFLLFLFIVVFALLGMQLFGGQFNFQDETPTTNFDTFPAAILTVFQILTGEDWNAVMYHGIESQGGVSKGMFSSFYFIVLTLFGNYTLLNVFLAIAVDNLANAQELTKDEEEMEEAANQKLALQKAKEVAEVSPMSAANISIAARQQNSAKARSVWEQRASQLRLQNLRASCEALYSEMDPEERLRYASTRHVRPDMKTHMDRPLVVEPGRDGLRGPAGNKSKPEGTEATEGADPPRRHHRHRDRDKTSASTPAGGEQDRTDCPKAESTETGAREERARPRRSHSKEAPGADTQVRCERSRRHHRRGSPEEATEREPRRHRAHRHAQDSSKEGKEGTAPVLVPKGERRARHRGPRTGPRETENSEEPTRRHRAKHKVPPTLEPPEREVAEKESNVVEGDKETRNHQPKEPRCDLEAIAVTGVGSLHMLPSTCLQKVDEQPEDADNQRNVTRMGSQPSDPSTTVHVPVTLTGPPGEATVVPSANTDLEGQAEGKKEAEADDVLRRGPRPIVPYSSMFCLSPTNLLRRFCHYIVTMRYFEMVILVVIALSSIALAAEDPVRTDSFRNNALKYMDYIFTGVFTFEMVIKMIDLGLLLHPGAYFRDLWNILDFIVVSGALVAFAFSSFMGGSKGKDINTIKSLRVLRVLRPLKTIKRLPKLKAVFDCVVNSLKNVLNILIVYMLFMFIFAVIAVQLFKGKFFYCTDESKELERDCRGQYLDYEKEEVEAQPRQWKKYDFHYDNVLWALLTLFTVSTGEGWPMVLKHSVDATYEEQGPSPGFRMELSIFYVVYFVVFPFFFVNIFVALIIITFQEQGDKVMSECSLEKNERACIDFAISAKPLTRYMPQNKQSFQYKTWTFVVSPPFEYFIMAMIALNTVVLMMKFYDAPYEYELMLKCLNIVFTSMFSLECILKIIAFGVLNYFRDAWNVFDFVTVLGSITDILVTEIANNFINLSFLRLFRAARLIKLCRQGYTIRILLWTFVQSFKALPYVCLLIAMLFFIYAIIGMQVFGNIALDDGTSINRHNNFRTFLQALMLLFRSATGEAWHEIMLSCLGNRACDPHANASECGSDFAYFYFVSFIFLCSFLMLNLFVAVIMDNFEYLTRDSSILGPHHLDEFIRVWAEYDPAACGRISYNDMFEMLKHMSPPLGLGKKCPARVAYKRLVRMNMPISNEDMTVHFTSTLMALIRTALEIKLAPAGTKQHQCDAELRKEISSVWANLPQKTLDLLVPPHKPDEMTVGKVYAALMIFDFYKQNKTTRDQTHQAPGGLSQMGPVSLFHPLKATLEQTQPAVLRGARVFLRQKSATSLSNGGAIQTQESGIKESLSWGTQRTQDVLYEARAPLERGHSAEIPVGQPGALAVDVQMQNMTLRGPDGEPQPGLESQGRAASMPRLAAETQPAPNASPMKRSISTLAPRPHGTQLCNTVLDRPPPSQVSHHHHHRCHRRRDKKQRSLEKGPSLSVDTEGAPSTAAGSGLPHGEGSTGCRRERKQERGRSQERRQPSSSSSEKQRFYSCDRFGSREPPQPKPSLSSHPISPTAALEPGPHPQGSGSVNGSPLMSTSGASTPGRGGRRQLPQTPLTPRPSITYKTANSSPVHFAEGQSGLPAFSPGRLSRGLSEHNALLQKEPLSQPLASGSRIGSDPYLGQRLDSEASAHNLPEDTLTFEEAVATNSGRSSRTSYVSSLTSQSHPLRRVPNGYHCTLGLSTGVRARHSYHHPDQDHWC
Chain of Voltage-dependent L-type calcium channel subunit beta-1/alpha-1B/alpha-2/delta-1 (P54283 whole entry partner): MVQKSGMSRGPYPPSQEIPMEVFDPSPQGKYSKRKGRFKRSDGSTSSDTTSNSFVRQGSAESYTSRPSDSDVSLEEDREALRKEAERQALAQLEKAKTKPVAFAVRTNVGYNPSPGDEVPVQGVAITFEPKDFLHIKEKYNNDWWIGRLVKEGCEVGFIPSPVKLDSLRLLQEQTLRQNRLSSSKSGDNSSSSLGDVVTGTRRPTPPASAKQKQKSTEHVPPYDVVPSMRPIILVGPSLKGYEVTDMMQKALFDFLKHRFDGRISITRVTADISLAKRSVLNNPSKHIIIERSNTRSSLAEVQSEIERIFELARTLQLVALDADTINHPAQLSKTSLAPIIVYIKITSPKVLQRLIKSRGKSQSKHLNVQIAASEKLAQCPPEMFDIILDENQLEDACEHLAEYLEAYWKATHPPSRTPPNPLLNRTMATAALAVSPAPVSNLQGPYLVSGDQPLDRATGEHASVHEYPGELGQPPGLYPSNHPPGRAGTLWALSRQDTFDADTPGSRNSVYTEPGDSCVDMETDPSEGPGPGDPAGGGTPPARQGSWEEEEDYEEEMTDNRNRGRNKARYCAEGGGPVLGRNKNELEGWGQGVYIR
Chain of Voltage-dependent L-type calcium channel subunit beta-1/alpha-1B/alpha-2/delta-1 (P54290 25-944 partner limits assumed): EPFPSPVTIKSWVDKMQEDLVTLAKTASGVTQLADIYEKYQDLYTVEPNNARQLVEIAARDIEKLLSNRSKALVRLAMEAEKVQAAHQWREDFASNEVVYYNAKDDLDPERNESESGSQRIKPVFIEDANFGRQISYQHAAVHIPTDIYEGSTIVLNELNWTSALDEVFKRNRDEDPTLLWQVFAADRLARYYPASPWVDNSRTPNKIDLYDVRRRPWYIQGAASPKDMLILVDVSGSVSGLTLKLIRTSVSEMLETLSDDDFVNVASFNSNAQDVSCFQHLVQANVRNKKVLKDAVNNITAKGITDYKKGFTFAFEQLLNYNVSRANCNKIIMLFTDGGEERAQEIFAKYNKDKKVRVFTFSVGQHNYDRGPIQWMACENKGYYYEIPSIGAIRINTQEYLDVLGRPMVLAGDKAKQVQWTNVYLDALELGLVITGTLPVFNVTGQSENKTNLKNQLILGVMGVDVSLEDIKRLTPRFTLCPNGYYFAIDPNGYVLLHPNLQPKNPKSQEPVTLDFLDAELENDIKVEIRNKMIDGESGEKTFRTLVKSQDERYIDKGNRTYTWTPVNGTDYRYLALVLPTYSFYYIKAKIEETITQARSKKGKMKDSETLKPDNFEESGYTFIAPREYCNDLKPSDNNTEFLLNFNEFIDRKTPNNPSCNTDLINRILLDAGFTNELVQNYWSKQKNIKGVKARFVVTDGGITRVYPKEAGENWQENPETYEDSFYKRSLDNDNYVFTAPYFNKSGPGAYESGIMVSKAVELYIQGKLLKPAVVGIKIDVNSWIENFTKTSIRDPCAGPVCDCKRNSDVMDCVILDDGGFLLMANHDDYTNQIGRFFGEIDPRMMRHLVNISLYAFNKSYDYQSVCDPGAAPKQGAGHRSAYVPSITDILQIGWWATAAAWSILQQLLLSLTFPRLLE
Chain of Voltage-dependent L-type calcium channel subunit beta-1/alpha-1B/alpha-2/delta-1 (P54290 945-1091 partner limits assumed): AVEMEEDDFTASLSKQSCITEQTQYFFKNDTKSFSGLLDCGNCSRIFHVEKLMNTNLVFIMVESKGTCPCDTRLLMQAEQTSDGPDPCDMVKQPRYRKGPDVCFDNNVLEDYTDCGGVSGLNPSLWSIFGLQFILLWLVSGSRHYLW
Outline: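 HEK293 cells transiently transfected with rat channel subunits, recorded 24–72 h post-transfection. Whole-cell patch clamp with barium as charge carrier; currents elicited from a holding potential of −100 mV to the peak of the current–voltage relation. Each compound tested on 3–5 cells; IC50 estimated.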

[2] = Blocking of rat Voltage-dependent L-type calcium channel alpha1c/alpha2delta-1/beta1b activity expressed in HEK293 cells assessed as whole cell current by whole cell patch clamp assay; format: cell-based
Outline: (§1)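 HEK293 cells transiently transfected with rat channel subunits and recorded 24–72 h later. Whole-cell patch clamp used barium as the charge carrier. Currents were elicited from a holding potential of −100 mV to the peak of each channel's current–voltage relation. Each compound was tested on 3–5 cells per subtype.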

Rattus norvegicus [3] = species: Rattus norvegicus; assay: Selectivity ratio of IC50 for rat Voltage-dependent L-type calcium channel to IC50 for rat N-type calcium channel; outline: as §1
[4] = Cmax in rat at 2 mg/kg, iv; format: ADME, organism-based; design: dose 2 mg/kg, route intravenous; details: in vivo
Outline: (§2)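 Rats given a single dose by vein (2 mg/kg) or by mouth (10 mg/kg). Plasma sampled, with AUC taken to 8 h and extrapolated to infinity. Cmax is the highest observed concentration, and Tmax is the time to it. Half-life, apparent volume of distribution, plasma clearance and oral bioavailability were also derived. Values are given as mean with standard error.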

[5] = AUC (0 to infinity) in rat at 10 mg/kg, po; details: plasma
Rattus norvegicus [6] = assay: Apparent oral clearance in rat at 10 mg/kg, po; details: in vivo
[7] = AUC (0 to 8 hrs) in rat at 10 mg/kg, po; details: plasma
[8] = Cmax in rat at 10 mg/kg, po; details: in vivo
[9] = Volume of distribution at steady state in rat at 2 mg/kg, iv; format: ADME, organism-based; design: dose 2 mg/kg, route intravenous; details: in vivo, read-out: Vdss; outline: as §2
[10] = AUC (0 to infinity) in rat at 2 mg/kg, iv; format: ADME, organism-based; design: time infinity, dose 2 mg/kg, route intravenous; details: plasma; outline: as §2
[11] = Oral bioavailability in rat at 10 mg/kg, po; details: in vivo
Rattus norvegicus [12] = assay: Analgesic activity against phse 2A portion of rat formalin-induced inflammatory pain model assessed as flinches at 25 mg/kg, ip; format: functional, organism-based; design: dose 25 mg/kg
Outline: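 Rat formalin inflammatory pain model with the phase IIA portion scored. Compounds were given intraperitoneally at 25 mg/kg, using 24–26 animals per group.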

[13] = AUC (0 to 8 hrs) in rat at 2 mg/kg, iv; format: ADME, organism-based; design: time < 8 hr, dose 2 mg/kg, route intravenous; details: plasma; outline: as §2
[14] = Half life in rat at 2 mg/kg, iv; format: ADME, organism-based; design: dose 2 mg/kg, route intravenous; details: in vivo; outline: as §2
[15] = Half life in rat at 10 mg/kg, po; details: in vivo
[16] = molecular target: Mu-type opioid receptor (Homo sapiens) (UniProt P35372); assay: Displacement of radioligand from mu opioid receptor at 10 uM
Chain of Mu-type opioid receptor (Homo sapiens) (P35372 whole entry): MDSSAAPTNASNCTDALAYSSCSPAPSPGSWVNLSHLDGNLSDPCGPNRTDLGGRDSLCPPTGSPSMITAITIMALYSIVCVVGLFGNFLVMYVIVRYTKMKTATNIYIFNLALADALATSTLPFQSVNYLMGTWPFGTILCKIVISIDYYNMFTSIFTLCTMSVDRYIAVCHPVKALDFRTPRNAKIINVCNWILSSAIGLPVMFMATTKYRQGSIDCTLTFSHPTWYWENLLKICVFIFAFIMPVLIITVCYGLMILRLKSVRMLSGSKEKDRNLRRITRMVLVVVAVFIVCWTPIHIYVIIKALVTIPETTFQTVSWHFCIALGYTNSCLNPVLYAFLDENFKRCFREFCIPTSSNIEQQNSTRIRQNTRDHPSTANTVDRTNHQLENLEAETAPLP

[17] = Displacement of radioligand from Voltage-dependent L-type calcium channel at 10 uM
[18] = Displacement of radioligand from voltage-gated sodium channel at 10 uM
[19] = molecular target: Cannabinoid receptor 1 (Homo sapiens) (UniProt P21554); assay: Displacement of radioligand from cannabinoid CB1 receptor at 10 uM
Chain of Cannabinoid receptor 1 (Homo sapiens) (P21554 whole entry): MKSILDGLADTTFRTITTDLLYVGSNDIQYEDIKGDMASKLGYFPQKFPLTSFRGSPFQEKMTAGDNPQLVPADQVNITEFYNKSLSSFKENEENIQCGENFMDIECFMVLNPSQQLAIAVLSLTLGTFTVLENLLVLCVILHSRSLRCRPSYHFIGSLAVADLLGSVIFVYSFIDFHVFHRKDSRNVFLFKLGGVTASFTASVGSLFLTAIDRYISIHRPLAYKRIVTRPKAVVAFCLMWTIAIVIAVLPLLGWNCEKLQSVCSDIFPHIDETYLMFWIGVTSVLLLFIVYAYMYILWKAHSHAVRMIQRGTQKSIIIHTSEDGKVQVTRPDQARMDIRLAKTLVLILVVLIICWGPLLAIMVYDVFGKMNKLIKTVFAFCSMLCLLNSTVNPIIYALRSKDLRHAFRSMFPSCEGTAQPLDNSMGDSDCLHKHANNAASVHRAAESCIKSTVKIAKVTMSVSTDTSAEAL

[20] = molecular target: Voltage-gated inwardly rectifying potassium channel KCNH2 (Homo sapiens, UniProt Q12809); assay: Inhibition of human ERG current
Outline: (§3)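 Whole-cell patch clamp of HEK cells stably expressing hERG, measuring peak tail currents. A single 1 µM application was used for the screen. The concentration–response used 0.1, 1, 3 and 10 µM against a 0.1% DMSO control, with n = 4 per concentration.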

hERG (KCNH2) = hERG (KCNH2) (Homo sapiens, UniProt Q12809); assay: Inhibition of human ERG current at 1 uM; outline: as §3

Compound: c1ccc(C(CCN2CCN(C(c3ccccc3)c3ccccc3)CC2)c2ccccc2)cc1
IC50 [1]: 5000 nM

Compound: O=C(CCCCC(c1ccccc1)c1ccccc1)N1CCN(C/C=C/c2ccccc2)CC1 (stereo in doubt; 5c) [listing 1 of 2 here]
IC50 [1]: 120 nM
IC50 ([2]; hek293): 330 nM

Compound: O=C(CCCCC(c1ccc(F)cc1)c1ccc(F)cc1)N1CCN(C/C=C/c2ccccc2)CC1
IC50 [1]: 90 nM
IC50 ([2]; HEK293): 120 nM
Ratio IC50 (Rattus norvegicus [3]): 1.3

Compound: Nc1ccc(/C=C/C(=O)N2CCN(C(=O)CCCCC(c3ccccc3)c3ccccc3)CC2)cc1
IC50 [1]: 150 nM
IC50 ([2]; HEK293): 830 nM
Ratio IC50 (Rattus norvegicus [3]): 5.5

Compound: O=C(CCCCC(c1ccccc1)c1ccccc1)N1CCN(C/C=C/c2cccc3c2OCO3)CC1
IC50 [1]: 190 nM

Compound: O=C(/C=C/c1cccc2c1OCO2)N1CCN(C(=O)CCCCC(c2ccccc2)c2ccccc2)CC1
IC50 [1]: 130 nM
IC50 ([2]; HEK293): 740 nM
Ratio IC50 (Rattus norvegicus [3]): 5.7

Compound: O=C(CCCCC(c1ccccc1)c1ccccc1)N1CCN(C/C=C/c2ccccc2)CC1 (stereo in doubt; 5a) [listing 1 of 2 here]
IC50 [1]: 50 nM
IC50 ([2]; HEK293): 390 nM

Compound: Fc1ccc(C(c2ccc(F)cc2)N2CCN(C/C=C/c3ccccc3)CC2)cc1 [FLUNARIZINE]
IC50 [1]: 80 nM
IC50 ([2]; HEK293): 310 nM
Ratio IC50 (Rattus norvegicus [3]): 3.9

Compound: COc1cc(C(=O)N2CCN(CCCCCC(c3ccc(F)cc3)c3ccc(F)cc3)CC2)cc(OC)c1OC
Cmax [4]: 462 ng/mL
AUC(0-inf) [5]: 1020 ng·h/mL
IC50 [1]: 110 nM
CL/F (Rattus norvegicus [6]): 170 mL/min/kg
AUC(0-t) at 8 h [7]: 753 ng·h/mL
Cmax [8]: 173 ng/mL
Vd [9]: 11.7 L/kg
AUC(0-inf) [10]: 975 ng·h/mL
IC50 ([2]; HEK293): 2840 nM
bioavailability [11]: 21%
Activity (Rattus norvegicus [12]): Active
AUC(0-t) at 8 h [13]: 725 ng·h/mL
half-life [14]: 300 min
half-life [15]: 270 min

Compound: O=C(CCCCC(c1ccccc1)c1ccccc1)N1CCN(C(c2ccccc2)c2ccccc2)CC1
IC50 [1]: 50000 nM

Compound: O=C(CCCCC(c1ccccc1)c1ccccc1)N1CCN(C/C=C/c2ccccc2)CC1 (stereo in doubt; 5a) [listing 2 of 2 here]
Ratio IC50 (Rattus norvegicus [3]): 8

Compound: O=C(CC(c1ccccc1)c1ccccc1)N1CCN(C(c2ccccc2)c2ccccc2)CC1 [Z160]
Cmax [4]: 771 ng/mL
Activity [16]: Active
Activity [17]: Active
AUC(0-inf) [5]: 1140 ng·h/mL
IC50 [1]: 110 nM
Activity [18]: Active
CL/F (Rattus norvegicus [6]): 164 mL/min/kg
AUC(0-t) at 8 h [7]: 999 ng·h/mL
Activity [19]: Active
Cmax [8]: 235 ng/mL
IC50 [20]: 7.4 µM
Vd [9]: 5.79 L/kg
AUC(0-inf) [10]: 761 ng·h/mL
inhibition at 1 µM (hERG (KCNH2)): 24.8%
IC50 ([2]; HEK293): 12200 nM
bioavailability [11]: 30%
Activity (Rattus norvegicus [12]): Active
AUC(0-t) at 8 h [13]: 715 ng·h/mL
half-life [14]: 198 min
half-life [15]: 126 min
Ratio IC50 (Rattus norvegicus [3]): 111

Compound: c1ccc(C(CCCCN2CCN(C(c3ccccc3)c3ccccc3)CC2)c2ccccc2)cc1
IC50 [1]: 20000 nM

Compound: c1ccc(C(CCCCCN2CCN(C(c3ccccc3)c3ccccc3)CC2)c2ccccc2)cc1
IC50 [1]: 50000 nM

IC50 ([2]; HEK293): 1840 nM
Ratio IC50 (Rattus norvegicus [3]): 12
Compound: O=C(NC(c1ccccc1)c1ccccc1)N1CCN(C(c2ccccc2)c2ccccc2)CC1

Compound: COc1ccc(/C=C/CN2CCN(C(=O)CCCCC(c3ccccc3)c3ccccc3)CC2)cc1
IC50 [1]: 190 nM

Compound: O=C(CCCCC(c1ccccc1)c1ccccc1)N1CCN(C/C=C/c2ccccc2)CC1 (stereo in doubt; 5c) [listing 2 of 2 here]
Ratio IC50 (Rattus norvegicus [3]): 2.8

Compound: COc1ccc(/C=C/C(=O)N2CCN(C(=O)CCCCC(c3ccccc3)c3ccccc3)CC2)cc1
IC50 [1]: 90 nM
IC50 ([2]; HEK293): 250 nM
Ratio IC50 (Rattus norvegicus [3]): 2.8

IC50 ([2]; HEK293): 150 nM
Ratio IC50 (Rattus norvegicus [3]): 1.7
Compound: COc1ccc(CN2CCN(C(c3ccc(F)cc3)c3ccc(F)cc3)CC2)c(OC)c1OC [LOMERIZINE]

IC50 [1]: > 50000 nM
Compound: O=C(CCCC(c1ccccc1)c1ccccc1)N1CCN(C(c2ccccc2)c2ccccc2)CC1

IC50 [1]: > 50000 nM
Compound: O=C(C(c1ccccc1)c1ccccc1)N1CCN(C(c2ccccc2)c2ccccc2)CC1

Compound: c1ccc(C(CCCN2CCN(C(c3ccccc3)c3ccccc3)CC2)c2ccccc2)cc1
IC50 [1]: 6000 nM

Compound: COc1cc(C(=O)N2CCN(C(=O)CCCCC(c3ccc(F)cc3)c3ccc(F)cc3)CC2)cc(OC)c1OC
IC50 [1]: 540 nM

Compound: COc1cc(CN2CCN(C(=O)CCCCC(c3ccc(F)cc3)c3ccc(F)cc3)CC2)cc(OC)c1OC
IC50 [1]: 190 nM

Compound: O=C(CCC(c1ccccc1)c1ccccc1)N1CCN(C(c2ccccc2)c2ccccc2)CC1
IC50 [1]: 23000 nM

IC50 [1]: > 50000 nM
Compound: c1ccc(C(CN2CCN(C(c3ccccc3)c3ccccc3)CC2)c2ccccc2)cc1
